Results reported in PubChem BioAssay AID540246 (Broad Institute, 2011).
Calls of active or inactive are those of the source.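 How the source made its calls: active means IC50 no more than ten times the top valid dose, with luminescence dropping as cells die; inconclusive means flat curve losing 30 to 70% of signal, or poor fit; inactive means the rest, including signal rises.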

Legend:
[1] = cell viability loss over short exposure – CellTiter-Glo, 3 h, dry powder, cytotoxicity control for SR-BI HDL uptake inhibitor project, dose response (AID 540246); settings: ldlA[mSR-BI] CHO cells viability, CellTiter-Glo ATP, 3 h
Summary of the method: (§1)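 Test system: ldlA[mSR-BI] cells. Buffer or medium: Ham's F12 growth medium containing 10% FCS. Compound: eight doses per compound. Times: 3 h compound exposure of cells at 37 °C. Technique: cell Titer Glo ATP luminescence. Read-out: IC50 for loss of cell viability fitted from dose series.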

[2] = test system: ldlA[mSR-BI] CHO cells viability, CellTiter-Glo ATP, 3 h; test: as above
Summary of the method: as §1

Compound: C[C@@H]1CN([C@H](C)CO)C(=O)c2cc(NC(=O)Cc3cn(C)c4ccccc34)ccc2O[C@H]1CN(C)S(=O)(=O)c1ccc(F)cc1
- activity change, negative = cytotoxicity ([1]; at 35 µM (top of the series)): 3.35% (inactive)

Compound: C[C@@H]1CN([C@H](C)CO)C(=O)c2cc(NC(=O)Cc3cn(C)c4ccccc34)ccc2O[C@H]1CN(C)S(=O)(=O)c1ccccc1
- activity change, negative = cytotoxicity ([1]; at 35 µM (top of the series)): 1.67% (inactive)

Compound: O=C(Nc1ccc(-c2nc3cc(NC(=O)c4ccccc4[N+](=O)[O-])ccc3o2)cc1)c1ccccc1[N+](=O)[O-]
- activity change, negative = cytotoxicity ([1]; at 35 µM (top of the series)): 9.71% (inactive)

Compound: O=C(Nc1cc(Cl)ccc1Cl)c1cc(Cl)ccc1NS(=O)(=O)c1ccc(Cl)c([N+](=O)[O-])c1
- IC50 [2]: > 35 µM (inactive)

Compound: C[C@H]1CN([C@@H](C)CO)C(=O)c2cccc(NC(=O)Nc3ccccc3)c2O[C@@H]1CN(C)C
- activity change, negative = cytotoxicity ([1]; at 35 µM (top of the series)): -3.85% (inactive)

Compound: CCOc1ccccc1/C=C/c1onc(C)c1S(=O)(=O)N1CCC(C(=O)NC(C)(C)C)CC1
- IC50 [2]: > 35 µM (inactive)

Compound: C[C@@H]1CN([C@H](C)CO)C(=O)c2cc(NC(=O)Cc3cn(C)c4ccccc34)ccc2O[C@@H]1CN(C)S(=O)(=O)c1ccc(F)cc1
- activity change, negative = cytotoxicity ([1]; at 35 µM (top of the series)): 4.76% (inactive)

Compound: O=C(Nc1ccc(-c2nc3cc(NC(=O)c4ccccc4Cl)ccc3o2)cc1)c1ccccc1Cl
- activity change, negative = cytotoxicity ([1]; at 35 µM (top of the series)): 15.2% (inactive)

Compound: C[C@H]1CN([C@@H](C)CO)C(=O)c2cccc(NC(=O)Nc3ccccc3)c2O[C@@H]1CN(C)Cc1ccc(C(F)(F)F)cc1
- activity change, negative = cytotoxicity ([1]; at 35 µM (top of the series)): 0.509% (inactive)

Compound: C[C@@H]1CN([C@H](C)CO)C(=O)c2cc(NC(=O)Cc3cn(C)c4ccccc34)ccc2O[C@H]1CN(C)S(=O)(=O)c1ccc(Cl)cc1
- activity change, negative = cytotoxicity ([1]; at 35 µM (top of the series)): 1.29% (inactive)

Compound: CCOC(=O)Nc1cccc(NC(=O)c2cc(OC)cc(OC)c2)c1
- IC50 [2]: > 35 µM (inactive)

Compound: O=C(Nc1ccccc1Cl)c1ccccc1NS(=O)(=O)c1ccccc1
- activity change, negative = cytotoxicity ([1]; at 35 µM (top of the series)): 0.062% (inactive)

Compound: C[C@H](CO)N1C[C@H](C)[C@H](CN(C)S(=O)(=O)c2ccc(F)cc2)Oc2ccc(NC(=O)Cc3cn(C)c4ccccc34)cc2C1=O
- activity change, negative = cytotoxicity ([1]; at 35 µM (top of the series)): -7.27% (inactive)

Compound: Cc1ccc2oc(-c3cccc(NC(=O)c4cc(-n5cnnc5)ccc4Cl)c3)nc2c1
- IC50 [2]: 31.7 µM

Compound: C[C@H]1CN([C@@H](C)CO)C(=O)c2cccc(NC(=O)Nc3ccccc3)c2O[C@@H]1CN(C)Cc1ccccc1
- activity change, negative = cytotoxicity ([1]; at 35 µM (top of the series)): 6.56% (inactive)

Compound: O=C(Nc1cccc(NC(=O)c2cc([N+](=O)[O-])ccc2Cl)n1)c1cc([N+](=O)[O-])ccc1Cl
- activity change, negative = cytotoxicity ([1]; at 35 µM (top of the series)): -3.61% (inactive)

Compound: CC(C)(C)NC(=O)N1CCN(c2ncccc2C(F)(F)F)CC1
- activity change, negative = cytotoxicity ([1]; at 35 µM (top of the series)): 5.12% (inactive)

Compound: CNC[C@@H]1Oc2ccc(NC(=O)Cc3cn(C)c4ccccc34)cc2C(=O)N([C@H](C)CO)C[C@H]1C
- activity change, negative = cytotoxicity ([1]; at 35 µM (top of the series)): -2.77% (inactive)

Compound: O=C(Nc1ccc(-c2nc3ccc(NC(=O)c4ccccc4[N+](=O)[O-])cc3[nH]2)cc1)c1ccccc1[N+](=O)[O-]
- activity change, negative = cytotoxicity ([1]; at 35 µM (top of the series)): 6.25% (inactive)

Compound: C[C@H]1CN([C@@H](C)CO)C(=O)c2cccc(N(C)C)c2O[C@@H]1CN(C)Cc1ccc(Cl)c(Cl)c1
- activity change, negative = cytotoxicity ([1]; at 35 µM (top of the series)): -9.85% (inactive)

Compound: O=C(Nc1ccc(-c2nc3ccc(NC(=O)c4ccccc4)cc3[nH]2)cc1)c1ccccc1
- IC50 [2]: 37.8 µM

Compound: Cc1cc(C(=O)C(C)OC(=O)C2=NNC(=O)CC2)c(C)n1-c1ccc(OC(F)F)cc1 (stereo not given)
- IC50 [2]: > 35 µM (inactive)

Compound: C[C@@H]1CN([C@@H](C)CO)C(=O)c2cc(NC(=O)Cc3cn(C)c4ccccc34)ccc2O[C@@H]1CN(C)S(=O)(=O)c1ccc(F)cc1
- activity change, negative = cytotoxicity ([1]; at 35 µM (top of the series)): 6.07% (inactive)

Compound: CCc1sc(N2C(=O)C3C4CCC(C4=C(C)C)C3C2=O)nc1-c1ccccc1 (stereo not given)
- activity change, negative = cytotoxicity ([1]; at 35 µM (top of the series)): 3.35% (inactive)

Compound: C[C@@H]1CN([C@H](C)CO)C(=O)c2cc(NC(=O)Cc3cn(C)c4ccccc34)ccc2O[C@H]1CN(C)S(C)(=O)=O
- activity change, negative = cytotoxicity ([1]; at 35 µM (top of the series)): 0.836% (inactive)

Compound: CCn1c(COc2c(C)cccc2C)nnc1SCC(=O)N1CCN(c2ccccc2)CC1
- activity change, negative = cytotoxicity ([1]; at 35 µM (top of the series)): -2.44% (inactive)

Compound: COc1ccc(OC)c(CCNC(=O)c2ccc3c(c2)N(Cc2ccc(F)cc2)CCS3)c1
- activity change, negative = cytotoxicity ([1]; at 35 µM (top of the series)): -8.19% (inactive)

Compound: C[C@@H]1CN([C@H](C)CO)C(=O)Cc2cc(NC(=O)Cc3cn(C)c4ccccc34)ccc2O[C@H]1CN(C)S(=O)(=O)c1ccc(F)cc1
- activity change, negative = cytotoxicity ([1]; at 35 µM (top of the series)): -1% (inactive)

Compound: COc1cccc(-c2csc(N3CCN(C(=S)Nc4cccc(Cl)c4)CC3)n2)c1
- activity change, negative = cytotoxicity ([1]; at 35 µM (top of the series)): -1.79% (inactive)

Compound: Nc1ccc(C(=O)Nc2ccc(-c3nc4ccc(NC(=O)c5ccc(N)cc5)cc4[nH]3)cc2)cc1
- activity change, negative = cytotoxicity ([1]; at 35 µM (top of the series)): 11.1% (inactive)

Compound: Cc1cc(C)c2c(c1)NC(c1cc3c(cc1Br)OCO3)C1CC=CC21 (stereo not given)
- activity change, negative = cytotoxicity ([1]; at 35 µM (top of the series)): -1.84% (inactive)

Compound: COC(=O)c1cn(C(=O)c2cccc3ccccc23)c2ccccc12
- activity change, negative = cytotoxicity ([1]; at 35 µM (top of the series)): -9.72% (inactive)

Compound: C[C@H](CO)N1C[C@H](C)[C@H](CN(C)S(=O)(=O)c2ccc(F)cc2)Oc2ccc(NC(=O)Cc3ccccc3)cc2C1=O
- activity change, negative = cytotoxicity ([1]; at 35 µM (top of the series)): 2.52% (inactive)

Compound: COc1ccc([C@H]2CC(=O)C=C(c3cccc4c3sc3ccccc34)C2)cc1OC
- activity change, negative = cytotoxicity ([1]; at 35 µM (top of the series)): 3.09% (inactive)

Compound: C[C@H](CO)N1C[C@H](C)[C@H](CN(C)S(=O)(=O)c2ccc(F)cc2)Oc2ccc(NC(=O)CCC(F)(F)F)cc2C1=O
- activity change, negative = cytotoxicity ([1]; at 35 µM (top of the series)): 0.245% (inactive)

Compound: C[C@@H]1CN([C@H](C)CO)C(=O)c2cc(NC(=O)Cc3cn(C)c4ccccc34)ccc2O[C@H]1CN(C)C(=O)Nc1ccc(F)cc1
- activity change, negative = cytotoxicity ([1]; at 35 µM (top of the series)): 0.369% (inactive)

Compound: O=C(Nc1cc(C(F)(F)F)ccc1Cl)c1ccccc1NS(=O)(=O)c1ccc(Cl)cc1
- activity change, negative = cytotoxicity ([1]; at 35 µM (top of the series)): 4.37% (inactive)

Compound: CC(C)OCCCNC(=O)c1ccc(C2SCC(=O)N2Cc2ccco2)cc1 (stereo not given)
- activity change, negative = cytotoxicity ([1]; at 35 µM (top of the series)): 0.099% (inactive)

Compound: O=C(Nc1ccc(-c2nc3ccc(NC(=O)c4ccc(Cl)cc4)cc3[nH]2)cc1)c1ccc(Cl)cc1
- activity change, negative = cytotoxicity ([1]; at 35 µM (top of the series)): 5.01% (inactive)

Compound: Cc1cc(C)n(CC(=O)NC2CCCc3c2cnn3-c2ccc(C)c(C)c2)n1 (stereo not given)
- activity change, negative = cytotoxicity ([1]; at 35 µM (top of the series)): 0.308% (inactive)

Compound: C[C@@H]1CN([C@@H](C)CO)C(=O)c2cc(NC(=O)Cc3cn(C)c4ccccc34)ccc2O[C@H]1CN(C)S(=O)(=O)c1ccc(F)cc1
- activity change, negative = cytotoxicity ([1]; at 35 µM (top of the series)): -10.2% (inactive)

Compound: CCc1cc2cc3c(cc2nc1SCC(=O)OC(C)C)OCO3
- activity change, negative = cytotoxicity ([1]; at 35 µM (top of the series)): 0.059% (inactive)

Compound: C[C@H]1CN([C@@H](C)CO)C(=O)c2cc(NC(=O)Cc3cn(C)c4ccccc34)ccc2O[C@H]1CN(C)S(=O)(=O)c1ccc(F)cc1
- activity change, negative = cytotoxicity ([1]; at 30 µM (top of the series)): -3.79% (inactive)

Compound: O=C(Nc1ccc(-c2nc3cc(NC(=O)c4ccc(NC(=O)c5cccc6ccccc56)cc4)ccc3[nH]2)cc1)c1ccc(NC(=O)c2cccc3ccccc23)cc1
- activity change, negative = cytotoxicity ([1]; at 35 µM (top of the series)): -0.376% (inactive)

Compound: C[C@H]1CN([C@@H](C)CO)C(=O)c2cccc(NC(=O)Nc3ccccc3)c2O[C@@H]1CN(C)Cc1ccc(Cl)c(Cl)c1
- IC50 [2]: 66.5 µM

Compound: C[C@H]1CN([C@@H](C)CO)C(=O)c2cccc(NC(=O)Nc3ccc(F)cc3)c2O[C@@H]1CN(C)Cc1ccc(Cl)c(Cl)c1
- IC50 [2]: 48.1 µM

Compound: CCC(=O)N1CCc2cc(-c3csc(NC(=O)c4ccco4)n3)ccc21
- activity change, negative = cytotoxicity ([1]; at 35 µM (top of the series)): -3.84% (inactive)

Compound: C[C@H]1CN([C@@H](C)CO)C(=O)c2cccc(NC(=O)Nc3ccccc3)c2O[C@@H]1CN(C)S(C)(=O)=O
- activity change, negative = cytotoxicity ([1]; at 35 µM (top of the series)): -2.86% (inactive)

Compound: CCOC(=O)N1CCC(NC(=O)c2ccc3c(c2)N(Cc2ccc(F)cc2)CCS3)CC1
- activity change, negative = cytotoxicity ([1]; at 35 µM (top of the series)): -2.37% (inactive)

Compound: CC(C)NC(=O)Nc1cccc2c1O[C@H](CN(C)Cc1ccc(Cl)c(Cl)c1)[C@@H](C)CN([C@@H](C)CO)C2=O
- activity change, negative = cytotoxicity ([1]; at 35 µM (top of the series)): 3.16% (inactive)

Compound: COc1ccc(-c2nnn(CC(=O)N(C3CCCCC3)C(C)C(=O)NC3CCCC3)n2)cc1OC (stereo not given)
- IC50 [2]: > 35 µM (inactive)

Compound: C[C@H](CO)N1C[C@H](C)[C@H](CN(C)S(=O)(=O)c2ccc(F)cc2)Oc2ccc(NS(C)(=O)=O)cc2C1=O
- activity change, negative = cytotoxicity ([1]; at 35 µM (top of the series)): -0.83% (inactive)

Compound: Cc1cc(SC(C)C(=O)Nc2ncc(Cl)cc2Cl)nc2ccccc12 (stereo not given)
- activity change, negative = cytotoxicity ([1]; at 35 µM (top of the series)): -7.81% (inactive)

Compound: C[C@H](CO)N1C[C@H](C)[C@@H](CN(C)S(=O)(=O)c2ccc(F)cc2)Oc2ccc(NC(=O)Cc3cn(C)c4ccccc34)cc2C1=O
- activity change, negative = cytotoxicity ([1]; at 35 µM (top of the series)): 4.04% (inactive)

Compound: O=C(Nc1cc(Cl)ccc1Cl)c1cc(Br)ccc1NS(=O)(=O)c1ccc(Cl)c([N+](=O)[O-])c1
- activity change, negative = cytotoxicity ([1]; at 35 µM (top of the series)): -7.81% (inactive)

Compound: C[C@H]1CN([C@@H](C)CO)C(=O)c2cc(NC(=O)Nc3ccccc3)ccc2O[C@@H]1CN(C)Cc1ccc(Cl)c(Cl)c1
- activity change, negative = cytotoxicity ([1]; at 35 µM (top of the series)): -3.65% (inactive)

Compound: C[C@H]1CN([C@@H](C)CO)C(=O)c2cccc(NS(C)(=O)=O)c2O[C@@H]1CN(C)Cc1ccc(Cl)c(Cl)c1
- activity change, negative = cytotoxicity ([1]; at 35 µM (top of the series)): 7.9% (inactive)

Compound: N#Cc1sc2nc(C3CC3)cc(-c3ccc(Cl)cc3)c2c1N
- activity change, negative = cytotoxicity ([1]; at 35 µM (top of the series)): -2.17% (inactive)

Compound: CC(OC(=O)c1cccc(NS(C)(=O)=O)c1)C(=O)Nc1ccc(N2CCOCC2)cc1 (stereo not given)
- activity change, negative = cytotoxicity ([1]; at 35 µM (top of the series)): -2.45% (inactive)

Compound: C[C@H]1CN([C@@H](C)CO)C(=O)c2cc(NC(=O)Cc3cn(C)c4ccccc34)ccc2O[C@@H]1CN(C)S(=O)(=O)c1ccc(F)cc1
- activity change, negative = cytotoxicity ([1]; at 35 µM (top of the series)): 6.2% (inactive)
